Assay results published in the RNAGym collection of RNA variant scans (doi:10.1038/nmeth.2970).

B1: NELF-E aptamer (parent)
chain: CCCAACGACUGCCGAGCGAGAUUACGCUUGAGCGCCCCACUGAGGAUGCCCACGGGCGAUUGGGGCACGG

Variants of: B1
Assay: HiTS-RAP
Settings: with NELF-E (Drosophila)
Outline: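 Aptamer DNA templates carrying a T7 promoter and ter site were sequenced on an Illumina GAIIx flowcell, then transcribed in situ by T7 RNA polymerase and halted by GST-Tus (30 minutes, 37°C). Clusters were imaged after 30-minute room-temperature equilibration with NELF-E-mOrange at 0.064 to 1000 nM in HEPES binding buffer, and only the first binding curve was used. Intensities were normalised to sequencing intensity and averaged per sequence. Kd came from weighted Hill fits, keeping fits with variance below 1,000,000.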

Variant	Kd [nM]
CCCAACGACUGCCGAGCGAGAUGACGCUUGAGCGUCCCACUGAGGAUGCCCACGGGCGAUUGGGGCACGG	11.5
CCCAACGACUGCCGAGCGAGAUGACGCUUGAGCGCACCACUGAGGAUGCCCACGGGCGAUUGGGGCACGG	8.43
CCCAACGACUGCCGAGCGAGAUGACGCUUGAGCGCGCCACUGAGGAUGCCCACGGGCGAUUGGGGCACGG	5.58
CCCAACGACUGCCGAGCGAGAUGACGCUUGAGCGCUCCACUGAGGAUGCCCACGGGCGAUUGGGGCACGG	8.06
CCCAACGACUGCCGAGCGAGAUGACGCUUGAGCGCCACACUGAGGAUGCCCACGGGCGAUUGGGGCACGG	13.4
CCCAACGACUGCCGAGCGAGAUGACGCUUGAGCGCCGCACUGAGGAUGCCCACGGGCGAUUGGGGCACGG	7.9
CCCAACGACUGCCGAGCGAGAUGACGCUUGAGCGCCUCACUGAGGAUGCCCACGGGCGAUUGGGGCACGG	13.8
CCCAACGACUGCCGAGCGAGAUGACGCUUGAGCGCCCAACUGAGGAUGCCCACGGGCGAUUGGGGCACGG	35.2
CCCAACGACUGCCGAGCGAGAUGACGCUUGAGCGCCCUACUGAGGAUGCCCACGGGCGAUUGGGGCACGG	9.73
CCCAACGACUGCCGAGCGAGAUGACGCUUGAGCGCCCCAGUGAGGAUGCCCACGGGCGAUUGGGGCACGG	5.5
CCCAACGACUGCCGAGCGAGAUGACGCUUGAGCGCCCCAUUGAGGAUGCCCACGGGCGAUUGGGGCACGG	135
CCCAACGACUGCCGAGCGAGAUGACGCUUGAGCGCCCCACUGAGGAUGGCCACGGGCGAUUGGGGCACGG	7.29
CCCAACGACUGCCGAGCGAGAUGACGCUUGAGCGCCCCACUGAGGAUGUCCACGGGCGAUUGGGGCACGG	15.6
CCCAACGACUGCCGAGCGAGAUGACGCUUGAGCGCCCCACUGAGGAUGCACACGGGCGAUUGGGGCACGG	16.7
CCCAACGACUGCCGAGCGAGAUGACGCUUGAGCGCCCCACUGAGGAUGCGCACGGGCGAUUGGGGCACGG	5.73
CCCAACGACUGCCGAGCGAGAUGACGCUUGAGCGCCCCACUGAGGAUGCUCACGGGCGAUUGGGGCACGG	12.6
CCCAACGACUGCCGAGCGAGAUGACGCUUGAGCGCCCCACUGAGGAUGCCGACGGGCGAUUGGGGCACGG	5.33
CCCAACGACUGCCGAGCGAGAUGACGCUUGAGCGCCCCACUGAGGAUGCCUACGGGCGAUUGGGGCACGG	7.2
CCCAACGACUGCCGAGCGAGAUGACGCUUGAGCGCCCCACUGAGGAUGCCCAAGGGCGAUUGGGGCACGG	6.72
CCCAACGACUGCCGAGCGAGAUGACGCUUGAGCGCCCCACUGAGGAUGCCCAGGGGCGAUUGGGGCACGG	7.15
CCCAACGACUGCCGAGCGAGAUGACGCUUGAGCGCCCCACUGAGGAUGCCCAUGGGCGAUUGGGGCACGG	4.17
CCCAACGACUGCCGAGCGAGAUGACGCUUGAGCGCCCCACUGAGGAUGCCCACGGGUGAUUGGGGCACGG	5.72
CCCAACGACUGCCGAGCGAGAUGACGCUUGAGCGCCCCACUGAGGAUGCCCACGGGCGAUUGGGGUACGG	6
CCCAACGACUGCCGAGCGAGAUGACACUUGAGCGCCCCACUGAGGAUGCCCACGGGCGAUUGGGGCACGG	6.05
CCCAACGACUGCCGAGCGAGAUGACUCUUGAGCGCCCCACUGAGGAUGCCCACGGGCGAUUGGGGCACGG	6.03
CCCAACGACUGCCGAGCGAGAUGACGCUUAAGCGCCCCACUGAGGAUGCCCACGGGCGAUUGGGGCACGG	4.6

Variant	Kd [nM]
CCCAACGACUGCCGAGCGAGAUGACGCUUUAGCGCCCCACUGAGGAUGCCCACGGGCGAUUGGGGCACGG	7.41
CCCAACGACUGCCGAGCGAGAUGACGCUUGAACGCCCCACUGAGGAUGCCCACGGGCGAUUGGGGCACGG	5.52
CCCAACGACUGCCGAGCGAGAUGACGCUUGAUCGCCCCACUGAGGAUGCCCACGGGCGAUUGGGGCACGG	6.92
CCCAACGACUGCCGAGCGAGAUGACGCUUGAGCACCCCACUGAGGAUGCCCACGGGCGAUUGGGGCACGG	7.56
CCCAACGACUGCCGAGCGAGAUGACGCUUGAGCUCCCCACUGAGGAUGCCCACGGGCGAUUGGGGCACGG	5.63
CCCAACGACUGCCGAGCGAGAUGACGCUUGAGCGCCCCACUAAGGAUGCCCACGGGCGAUUGGGGCACGG	60.7
CCCAACGACUGCCGAGCGAGAUGACGCUUGAGCGCCCCACUUAGGAUGCCCACGGGCGAUUGGGGCACGG	13.1
CCCAACGACUGCCGAGCGAGAUGACGCUUGAGCGCCCCACUGAAGAUGCCCACGGGCGAUUGGGGCACGG	68.6
CCCAACGACUGCCGAGCGAGAUGACGCUUGAGCGCCCCACUGAUGAUGCCCACGGGCGAUUGGGGCACGG	6.93
CCCAACGACUGCCGAGCGAGAUGACGCUUGAGCGCCCCACUGAGAAUGCCCACGGGCGAUUGGGGCACGG	19.3
CCCAACGACUGCCGAGCGAGAUGACGCUUGAGCGCCCCACUGAGUAUGCCCACGGGCGAUUGGGGCACGG	6.11
CCCAACGACUGCCGAGCGAGAUGACGCUUGAGCGCCCCACUGAGGAUACCCACGGGCGAUUGGGGCACGG	11
CCCAACGACUGCCGAGCGAGAUGACGCUUGAGCGCCCCACUGAGGAUUCCCACGGGCGAUUGGGGCACGG	7.64
CCCAACGACUGCCGAGCGAGAUGACGCUUGAGCGCCCCACUGAGGAUGCCCACAGGCGAUUGGGGCACGG	14.4
CCCAACGACUGCCGAGCGAGAUGACGCUUGAGCGCCCCACUGAGGAUGCCCACUGGCGAUUGGGGCACGG	11.1
CCCAACGACUGCCGAGCGAGAUGACGCUUGAGCGCCCCACUGAGGAUGCCCACGAGCGAUUGGGGCACGG	7.34
CCCAACGACUGCCGAGCGAGAUGACGCUUGAGCGCCCCACUGAGGAUGCCCACGCGCGAUUGGGGCACGG	6.97
CCCAACGACUGCCGAGCGAGAUGACGCUUGAGCGCCCCACUGAGGAUGCCCACGUGCGAUUGGGGCACGG	8.32
CCCAACGACUGCCGAGCGAGAUGACGCUUGAGCGCCCCACUGAGGAUGCCCACGGACGAUUGGGGCACGG	8.2
CCCAACGACUGCCGAGCGAGAUGACGCUUGAGCGCCCCACUGAGGAUGCCCACGGUCGAUUGGGGCACGG	5.61
CCCAACGACUGCCGAGCGAGAUGACGCUUGAGCGCCCCACUGAGGAUGCCCACGGGCUAUUGGGGCACGG	15.1
CCCAACGACUGCCGAGCGAGAUGACGCUUGAGCGCCCCACUGAGGAUGCCCACGGGCGAUUAGGGCACGG	15.5
CCCAACGACUGCCGAGCGAGAUGACGCUUGAGCGCCCCACUGAGGAUGCCCACGGGCGAUUUGGGCACGG	9.09
CCCAACGACUGCCGAGCGAGAUGACGCUUGAGCGCCCCACUGAGGAUGCCCACGGGCGAUUGAGGCACGG	20.3
CCCAACGACUGCCGAGCGAGAUGACGCUUGAGCGCCCCACUGAGGAUGCCCACGGGCGAUUGUGGCACGG	12.9
CCCAACGACUGCCGAGCGAGAUGACGCUUGAGCGCCCCACUGAGGAUGCCCACGGGCGAUUGGAGCACGG	6.56

Variant	Kd [nM]
CCCAACGACUGCCGAGCGAGAUGACGCUUGAGCGCCCCACUGAGGAUGCCCACGGGCGAUUGGCGCACGG	6.24
CCCAACGACUGCCGAGCGAGAUGACGCUUGAGCGCCCCACUGAGGAUGCCCACGGGCGAUUGGUGCACGG	6.13
CCCAACGACUGCCGAGCGAGAUGACGCUUGAGCGCCCCACUGAGGAUGCCCACGGGCGAUUGGGACACGG	4.87
CCCAACGACUGCCGAGCGAGAUGACGCUUGAGCGCCCCACUGAGGAUGCCCACGGGCGAUUGGGUCACGG	6.65
CCCAACGACUGCCGAGCGAGAUGACGCAUGAGCGCCCCACUGAGGAUGCCCACGGGCGAUUGGGGCACGG	5.01
CCCAACGACUGCCGAGCGAGAUGACGCCUGAGCGCCCCACUGAGGAUGCCCACGGGCGAUUGGGGCACGG	9
CCCAACGACUGCCGAGCGAGAUGACGCGUGAGCGCCCCACUGAGGAUGCCCACGGGCGAUUGGGGCACGG	7.22
CCCAACGACUGCCGAGCGAGAUGACGCUAGAGCGCCCCACUGAGGAUGCCCACGGGCGAUUGGGGCACGG	5.6
CCCAACGACUGCCGAGCGAGAUGACGCUCGAGCGCCCCACUGAGGAUGCCCACGGGCGAUUGGGGCACGG	5.67
CCCAACGACUGCCGAGCGAGAUGACGCUGGAGCGCCCCACUGAGGAUGCCCACGGGCGAUUGGGGCACGG	5.13
CCCAACGACUGCCGAGCGAGAUGACGCUUGAGCGCCCCACAGAGGAUGCCCACGGGCGAUUGGGGCACGG	66.7
CCCAACGACUGCCGAGCGAGAUGACGCUUGAGCGCCCCACCGAGGAUGCCCACGGGCGAUUGGGGCACGG	93.8
CCCAACGACUGCCGAGCGAGAUGACGCUUGAGCGCCCCACGGAGGAUGCCCACGGGCGAUUGGGGCACGG	5.48
CCCAACGACUGCCGAGCGAGAUGACGCUUGAGCGCCCCACUGAGGAAGCCCACGGGCGAUUGGGGCACGG	13.5
CCCAACGACUGCCGAGCGAGAUGACGCUUGAGCGCCCCACUGAGGAGGCCCACGGGCGAUUGGGGCACGG	6.6
CCCAACGACUGCCGAGCGAGAUGACGCUUGAGCGCCCCACUGAGGAUGCCCACGGGCGAAUGGGGCACGG	12.9
CCCAACGACUGCCGAGCGAGAUGACGCUUGAGCGCCCCACUGAGGAUGCCCACGGGCGACUGGGGCACGG	11.9
CCCAACGACUGCCGAGCGAGAUGACGCUUGAGCGCCCCACUGAGGAUGCCCACGGGCGAGUGGGGCACGG	4.68
CCCAACGACUGCCGAGCGAGAUGACGCUUGAGCGCCCCACUGAGGAUGCCCACGGGCGAUAGGGGCACGG	31
CCCAACGACUGCCGAGCGAGAUGACGCUUGAGCGCCCCACUGAGGAUGCCCACGGGCGAUCGGGGCACGG	67.8
CCCAACGACUGCCGAGCGAGAUGACGCUUGAGCGCCCCACUGAGGAUGCCCACGGGCGAUGGGGGCACGG	6.91
CCCAACGACUGCCGAGCGAGAUUCCGCUUGAGCGCCCCACUGAGGAUGCCCACGGGCGAUUGGGGCACGG	5.86
CCCAACGACUGCCGAGCGAGAUUGCGCUUGAGCGCCCCACUGAGGAUGCCCACGGGCGAUUGGGGCACGG	5.47
CCCAACGACUGCCGAGCGAGAUUGCGCUUGGGCGCCCCACUGAGGAUGCCCACGGGCGAUUGGGGCACGG	6.54
CCCAACGACUGCCGAGCGAGAUUGCGCUUGUGCGCCCCACUGAGGAUGCCCACGGGCGAUUGGGGCACGG	6.88
